The test system of data set [1] is Escherichia coli. Put plainly: Inhibition of Escherichia coli O18:K1 C7 hldE-K expressed in Escherichia coli BL21 using beta-heptose 7-phosphate as substrate incubated for 30 mins prior to substrate addition measured after 30 mins by luminescence assay in presence of Triton-X 100. Summed up:
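E. coli HldE kinase luminescence assay with Triton-X100 at 100 μM to 1 mM added to test for promiscuous, aggregation-type inhibition. Otherwise 3 nM enzyme, 30 min inhibitor preincubation, and 30 min reaction with heptose 7-phosphate and ATP at room temperature.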

Data set [2] in a line: Inhibition of Escherichia coli O18:K1 C7 hldE-K expressed in Escherichia coli BL21 using beta-heptose 7-phosphate as substrate incubated for 30 mins prior to substrate addition measured after 30 mins by luminescence assay. The method in brief: (§1)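 E. coli HldE (His-tagged, IPTG-induced, Ni-NTA-purified), 3 nM, preincubated 30 min at room temperature with inhibitor in Hepes pH 7.5, MnCl₂, KCl, 0.012% Triton-X100, DTT, MBP. Reaction with 0.2 μM heptose 7-phosphate and 0.2 μM ATP, 30 min at room temperature. Remaining ATP read by luciferase/luciferin luminescence; 6−10 concentrations fitted to a Langmuir model for IC50.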

In data set [3] the test system is Escherichia coli. Put plainly: Inhibition of Escherichia coli O18:K1 C7 hldE-K expressed in Escherichia coli BL21 using D-manno-heptose 7-phosphate as substrate incubated for 30 mins prior to substrate addition measured after 30 mins by luminescence assay. Summed up: as §1
Data set [4] in a line: Competitive reversible inhibition of Escherichia coli O18:K1 C7 hldE-K expressed in Escherichia coli BL21 using D-manno-heptose 7-phosphate as substrate incubated for 30 mins prior to substrate addition measured after 30 mins by double reciprocal plot analysis in presence of ATP. The method in brief:
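ATP competition on E. coli HldE-K at 2 μM D-manno-heptose 7-phosphate with varied ATP. Initial velocities read by luciferase luminescence and analysed as a double reciprocal plot of 1/v versus 1/[ATP].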

Data set [5] concerns Klebsiella pneumoniae. In words: Inhibition of Klebsiella pneumoniae ATCC 700603 hldE-K expressed in Escherichia coli BL21 using beta-heptose 7-phosphate as substrate incubated for 30 mins prior to substrate addition measured after 30 mins by luminescence assay. The following applies: ATCC 700603, BL21. The method in brief: (§2)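 HldE kinase luminescence assay as for E. coli, with enzyme at 20 nM for K. pneumoniae, 20 nM for N. meningitidis and 10 nM for S. marcescens. Heptose 7-phosphate and ATP each at 0.2 μM; 30 min preincubation and 30 min reaction at room temperature.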

In data set [6] the test system is Escherichia coli. In words: Antimicrobial activity against tolC-deficient Escherichia coli O18:K1:H7 after overnight incubation in absence of erythromycin. It counts as functional. Summed up: (§3)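 Broth microdilution MIC in cation-adjusted MHB, final inoculum 5 × 10⁵ CFU/mL from early-to-log preculture; serial compound dilutions in 2% DMSO, overnight at 35 °C, growth scored visually. Each strain tested with and without erythromycin (1 μg/mL for K12 ΔacrAB ΔtolC, 8 μg/mL for K1 wild type, 1 μg/mL for K1 ΔtolC).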

The test system of data set [7] is Escherichia coli. Put plainly: Antimicrobial activity against acrAB, tolC-deficient Escherichia coli str. K-12 substr. MG1655 after overnight incubation in absence of erythromycin. It counts as functional. Summed up:
as §3

A short description of data set [8]: Inhibition of Serratia marcescens NEM017811 hldE-K expressed in Escherichia coli BL21 using beta-heptose 7-phosphate as substrate incubated for 30 mins prior to substrate addition measured after 30 mins by luminescence assay. The method in brief: as §2
Data set [9] has as its system Escherichia coli. Put plainly: Antimicrobial activity against tolC-deficient Escherichia coli O18:K1:H7 after overnight incubation in presence of erythromycin. In kind it is functional. The method in brief:
as §3

For data set [10], the system named is Escherichia coli. In words: Antimicrobial activity against acrAB, tolC-deficient Escherichia coli str. K-12 substr. MG1655 after overnight incubation in presence of erythromycin. In kind it is functional. The method in brief:
as §3

Data set [11] in a line: Inhibition of Escherichia coli O18:K1 C7 ribokinase expressed in Escherichia coli BL21 using D-ribose as substrate incubated for 30 mins prior to substrate addition measured after 30 mins by luminescence assay. Summed up:
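Ribokinase run as the HldE kinase assay: purified E. coli ribokinase at 0.6 nM, 3 μM D-ribose, 3 μM ATP. Inhibitor preincubated 30 min, reaction run 30 min at room temperature, luciferase luminescence read-out, IC50 from 6−10 concentrations.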

A short description of data set [12]: Inhibition of Neisseria meningitidis 2C43 hldE-K expressed in Escherichia coli BL21 using beta-heptose 7-phosphate as substrate incubated for 30 mins prior to substrate addition measured after 30 mins by luminescence assay. The method in brief:
as §2

Data set [13] has as its system HepG2. In words: Cytotoxicity against human HepG2 cells after overnight incubation by one cell proliferation assay. It counts as cell-based. The method in brief:
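HepG2 cells at 2 × 10⁴ per well in EMEM with 10% FBS, grown overnight at 37 °C in 5% CO₂. Medium then replaced by compound dilutions in medium with 2% DMSO for overnight incubation. Viability read by CellTiter Aqueous One MTS absorbance at 490 nm.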

For data set [14], the system named is Escherichia coli. Put plainly: Antimicrobial activity against hldE-deficient Escherichia coli O18:K1:H7 after overnight incubation. It counts as functional.
Data set [15] concerns Escherichia coli. Put plainly: Antimicrobial activity against wild type Escherichia coli O18:K1:H7 after overnight incubation. It counts as functional. Summed up:
as §3

Data set [16] deals with Escherichia coli. Put plainly: Antimicrobial activity against acrAB, tolC-deficient Escherichia coli str. K-12 substr. MG1655 after 18 to 22 hrs. It counts as functional.
For data set [17], the system named is Escherichia coli. In words: Antimicrobial activity against acrAB, tolC-deficient Escherichia coli str. K-12 substr. MG1655 assessed as inhibition of LPS synthesis at 2 ug/mL after 5 hrs by silver staining-based electrophoretic analysis. It counts as functional. Summed up: (§4)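 Exponential LB cultures diluted to 5 × 10⁵ CFU/mL, incubated with compound (from water/DMSO 50/50) at 37 °C about 5 h to OD 0.2−0.4. OD-normalized pellets were PBS-washed, SDS-denatured at 95−100 °C, proteinase K-treated 1 h at 55 °C, and run on 16% SDS-PAGE with silver staining. The lowest dose yielding Re-LPS was recorded.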

Data set [18] deals with Escherichia coli. Put plainly: Antimicrobial activity against tolC-deficient Escherichia coli O18:K1:H7 assessed as inhibition of LPS synthesis at 16 ug/mL after 5 hrs by silver staining-based electrophoretic analysis. It counts as functional, organism-based. The method in brief: as §4

≈ marks a conversion by molar mass, not a printed value. Calls of active or inactive are those of the source. The rule behind the calls is not given here.

What is called IC50 is the concentration needed to halve the response being measured. Read a low IC50 as greater potency in that assay. The term Ki denotes a dissociation constant, usually derived from enzyme kinetics or from competition with a known ligand. What is called MIC is the least concentration at which growth counts as inhibited.

For the molecule `COc1cccc(OC)c1-c1cnnc(NCc2nc3ccccc3s2)n1`, the inhibition entry in data set [1] and in data set [3] was “Active” in each case. In [2], this molecule had a 50% inhibitory concentration (IC50) of 2000 nM. For the same molecule, the Ki in data set [4] stood at 2500 nM.

For the molecule `O=C(O)COc1ccc2sc(CNc3nncc(-c4c(Cl)cccc4Cl)n3)nc2c1`, the IC50 in [5] was 100 nM; in data set [2] it was 19 nM; in [8], 41 nM; in data set [11] it was more than 300000 nM; in data set [12], 1800 nM. For the same molecule, the minimum inhibitory concentration (MIC) was more than 32 µg/mL in [6], more than 32 µg/mL in data set [7], more than 32 µg/mL in data set [9] and 32 µg/mL in [10].

For `CN(C)CCOc1ccc2sc(CNc3nncc(-c4c(Cl)cccc4Cl)n3)nc2c1`, the MIC in [6] was more than 32 µg/mL; in [7], 32 µg/mL (≈ 67.3 µM); in data set [9] it was 16 µg/mL; in data set [10], 4 µg/mL. Also, the IC50 in data set [2] turned out to be 82 nM. Moreover, the Activity in data set [13] was more than 32 µg/mL.

As to `OCCOc1ccc2sc(CNc3nncc(-c4c(Cl)cccc4Cl)n3)nc2c1`, the minimum inhibitory concentration (MIC) in data set [6] is more than 32 µg/mL; in [7] it was 16 µg/mL (≈ 35.7 µM); in [9], 32 µg/mL; in data set [10], 0.5 µg/mL. For the same molecule, half-maximal inhibition in data set [2] (IC50) was put at 18 nM. Besides, in data set [13], the Activity was more than 32 µg/mL.

With `CO[C@H]1/C=C/O[C@@]2(C)Oc3c(C)c(O)c4c(O)c(c(/C=N/N5CCN(C)CC5)c(O)c4c3C2=O)NC(=O)/C(C)=C\C=C\[C@H](C)[C@H](O)[C@@H](C)[C@@H](O)[C@@H](C)[C@H](OC(C)=O)[C@@H]1C` [RIFAMPIN], the MIC in [14] was determined as 0.125 µg/mL (≈ 0.152 µM); in [15], 8 µg/mL (≈ 9.72 µM).

With `O=C(COc1ccc2sc(CNc3nncc(-c4c(Cl)cccc4Cl)n3)nc2c1)NCCO`, the IC50 was 150 nM in data set [5]; 49 nM in [2]; 76 nM in data set [8]; more than 300000 nM in [11]; 1900 nM in data set [12]. For the same molecule, the minimal inhibitory concentration (MIC) in [6] was more than 32 µg/mL; in data set [7], more than 32 µg/mL; in data set [16], more than 32 µg/mL; in [9], 16 µg/mL; in [10], 2 µg/mL. In data set [13], this molecule showed an Activity of more than 32 µg/mL. Besides, the inhibition result in [17] and in data set [18] was “Active” in each case.

As for `Oc1ccc2sc(CNc3nncc(-c4c(O)ccc5ccccc45)n3)nc2c1`, the half-maximal inhibitory concentration (IC50) in data set [5] was 85 nM; in [2], 20 nM; in data set [8] it was 41 nM; in [11] it was more than 300000 nM; in data set [12] it was 1300 nM. For the same molecule, the minimum inhibitory concentration (MIC) in data set [6] is more than 32 µg/mL; in [7], 2 µg/mL (≈ 4.98 µM); in data set [9], 2 µg/mL; in [10], 0.063 µg/mL. Also, in [13], the Activity is 20 µg/mL.

For the molecule `CC[C@H]1OC(=O)[C@H](C)[C@@H](O[C@H]2C[C@@](C)(OC)[C@@H](O)[C@H](C)O2)[C@H](C)[C@@H](O[C@@H]2O[C@H](C)C[C@H](N(C)C)[C@H]2O)[C@](C)(O)C[C@@H](C)C(=O)[C@H](C)[C@@H](O)[C@]1(C)O` [ERYTHROMYCIN], the minimal inhibitory concentration (MIC) turned out to be 0.5 µg/mL (≈ 0.681 µM) in data set [14] and 32 µg/mL (≈ 43.6 µM) in data set [15].

`COc1ccc2sc(CNc3nncc(-c4c(C)cccc4O)n3)nc2c1`: the IC50 in data set [5] was 430 nM; in data set [2], 69 nM; in data set [8], 160 nM; in [11], more than 300000 nM; in data set [12], 9800 nM. The MIC in data set [6] is more than 32 µg/mL; in [7], more than 32 µg/mL; in [9] it was more than 32 µg/mL; in data set [10] it was 8 µg/mL.

As to `CC[C@H]1OC(=O)[C@H](C)C(=O)[C@H](C)[C@@H](O[C@@H]2O[C@H](C)C[C@H](N(C)C)[C@H]2O)[C@](C)(OC)C[C@@H](C)C(=O)[C@H](C)[C@H]2N(CCCCn3cnc(-c4cccnc4)c3)C(=O)O[C@]12C` [TELITHROMYCIN], the figures for the minimum inhibitory concentration (MIC) in data set [14] and in data set [15] were 0.25 µg/mL (≈ 0.308 µM) and 8 µg/mL (≈ 9.85 µM), respectively.

On to `CO[C@@H]1[C@@H](OC(N)=O)[C@@H](O)[C@H](Oc2ccc3c(O)c(NC(=O)c4ccc(O)c(CC=C(C)C)c4)c(=O)oc3c2C)OC1(C)C` [NOVOBIOCIN], for which the MIC is 0.5 µg/mL (≈ 0.816 µM) in data set [14] and 32 µg/mL (≈ 52.2 µM) in data set [15].

On to `COc1ccc2sc(CNc3nncc(-c4c(Cl)cccc4Cl)n3)nc2c1`, for which the 50% inhibitory concentration (IC50) was 2300 nM in data set [5]; 130 nM in data set [2]; 1200 nM in data set [8]; more than 300000 nM in data set [11]; 13000 nM in [12]. Further, the MIC in data set [6], in [7], in data set [9] and in data set [10] was more than 32 µg/mL in each case.

As for `NCC(=O)NCCOc1ccc2sc(CNc3nncc(-c4c(Cl)cccc4Cl)n3)nc2c1`, the MIC in data set [6] is more than 32 µg/mL; in data set [7] it was 32 µg/mL (≈ 63.4 µM); in data set [9], 32 µg/mL; in data set [10], 4 µg/mL. The IC50 in data set [2] worked out at 100 nM. Also, the Activity in [13] was 18 µg/mL.

Values taken from ChEMBL document CHEMBL2321650, “Novel HldE-K inhibitors leading to attenuated Gram negative bacterial virulence” (J Med Chem, 2013).
